Compounds with a hit are over-represented: about 3.3% of the library has one in this group of screens.
CendR NRP1 mod – modulators of CendR peptide binding to NRP-1, primary screen, biochemical, fluorescence polarization, uHTS. Neuropilin-1 (Homo sapiens), O14786. FAM-RPARPAR peptide binding to NRP-1. inhibition, % at 25 µM. 360,000 compounds, 0.85% hits. AID 602438, 2012;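 active = inhibition or corrected inhibition above about 18%, plus a signal ratio from 0.5 to 1.5, limit read from the data, passing the limit was not always enough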
Target sequence (O14786 whole entry, looked up): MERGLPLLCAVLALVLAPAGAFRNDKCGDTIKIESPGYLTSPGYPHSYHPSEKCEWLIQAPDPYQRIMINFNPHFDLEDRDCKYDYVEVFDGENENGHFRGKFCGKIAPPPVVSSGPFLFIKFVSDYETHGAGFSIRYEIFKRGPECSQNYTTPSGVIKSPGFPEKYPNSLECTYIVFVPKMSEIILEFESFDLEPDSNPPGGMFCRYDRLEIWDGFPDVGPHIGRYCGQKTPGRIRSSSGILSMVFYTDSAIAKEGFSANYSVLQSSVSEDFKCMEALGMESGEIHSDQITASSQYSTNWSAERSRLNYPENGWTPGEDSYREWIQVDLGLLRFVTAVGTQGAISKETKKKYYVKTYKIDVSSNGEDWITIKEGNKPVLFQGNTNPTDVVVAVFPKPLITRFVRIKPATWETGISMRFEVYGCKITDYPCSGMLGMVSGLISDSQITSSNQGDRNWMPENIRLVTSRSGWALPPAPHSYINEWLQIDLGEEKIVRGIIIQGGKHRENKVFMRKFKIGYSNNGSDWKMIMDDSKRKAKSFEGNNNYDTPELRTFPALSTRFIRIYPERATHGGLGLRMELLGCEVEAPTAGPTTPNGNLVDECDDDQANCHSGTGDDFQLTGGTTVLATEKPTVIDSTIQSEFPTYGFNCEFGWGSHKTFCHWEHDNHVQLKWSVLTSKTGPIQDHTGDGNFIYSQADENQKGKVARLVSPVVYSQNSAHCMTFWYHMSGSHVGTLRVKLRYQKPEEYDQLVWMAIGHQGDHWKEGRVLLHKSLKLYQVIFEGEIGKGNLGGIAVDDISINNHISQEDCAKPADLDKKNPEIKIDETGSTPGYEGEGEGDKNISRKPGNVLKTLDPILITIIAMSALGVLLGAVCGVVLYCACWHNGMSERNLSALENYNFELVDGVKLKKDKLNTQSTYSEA
Arrestin-AP2 inh – inhibitors of beta-arrestin/AP2 binding, primary screen, biochemical, GPCR trafficking, flow cytometry; 340,000 compounds, 0.31% hits; inhibition, % at 10 µM; beta-arrestin 1 C-terminal peptide binding to AP2 beta2-adaptin appendage (human); FITC-arrestin peptide / GST-AP2 beads; AP2 beta2 appendage carries R879A mutation;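 active = inhibition above a set limit, near 3 SD of compounds lacking own fluorescence, cut at about 54% in these data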;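 also: plate controls were DMSO wells for no effect and 5 µM unlabelled arrestin peptide for full effect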
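system = GST-tagged AP2 beta2-adaptin appendage (R879A) on 4 µm glutathione beads | reagent = FITC-labelled arrestin peptide probe, 50 nM final | schedule = compound with beads 12 min RT, then probe 1 h RT | signal = HyperCyt-sampled flow cytometry, FL1 channel, ex 488/em 535 nm | read-out = percent response from loss of bead-bound FITC fluorescence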
ATG4B inh – ATG4B protease inhibitors, primary screen, biochemical, fluorescence, uHTS. Cysteine protease ATG4B (Homo sapiens), Q9Y4P1. ATG4B cleavage of LC3-PLA2, NBD-HPC fluorescence, 1 h. inhibition, % at 8.33 µM. 340,000 compounds, 0.51% hits. AID 504462, 2011; in the data active = inhibition above about 40%
ABCB6 inh 2 – ABCB6 transporter inhibitors, primary screen, K562-ABCB6 cells, flow cytometry, MLPCN library; fluorescence ratio to DMSO, % at 10 µM; 360,000 compounds, 0.19% hits; K562-ABCB6 porphyrin accumulation, 1 h; stronger effect = lower value;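 active = fluorescence ratio to DMSO below 75%, the collection mean minus 3 SD; inconclusive = too few cells collected in the well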;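 also: signal is porphyrin accumulated inside mitochondria; 100% equals median channel fluorescence of DMSO control wells; lower ratio means ABCB6 inhibition with less porphyrin fluorescence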
Granule exo inh – LAMP-1 surface exposure blockers, TALL-104 cells – cell-based, flow cytometry, MLPCN library, primary screen | TALL-104 LAMP-1 surface exposure; cells stimulated with thapsigargin and PMA | inhibition, % at 10 µM | 360,000 compounds, 0.66% hits;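 active = inhibition above about 55%, limit read from the data; inconclusive = no clear call, values can overlap the other calls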
Myeloid diff MLP – induction of myeloid progenitor differentiation, primary screen, cell-based, flow cytometry, MLPCN library | ER-HoxA9 myeloid progenitors, lysozyme-GFP differentiation | calls only at 10 µM | 360,000 compounds, 1% hits | AID 624256, 2012;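 active = normalized GFP-positive differentiation at or above the plate's own cutoff, the solvent-only control mean plus 3 SD; inconclusive = no clear call, values can overlap the other calls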;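 also: cells exposed to compound for four days before flow analysis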
Active calls of the source: *; i = inactive; ? = inconclusive; . = not tested or not shown; + = active, no number.

SMILES	CendR NRP1 mod	Arrestin-AP2 inh	ATG4B inh	ABCB6 inh 2	Granule exo inh	Myeloid diff MLP
COc1ccc(S(=O)(=O)N2CCOC23CCN(S(=O)(=O)c2cc(C)ccc2OC)CC3)cc1	2.3	-11.8	-0.8	96.0	-3.9	i
CCCCOC(=O)CCN1C(=O)/C(=C2\SC(=S)N(CCC(=O)OCCCC)C2=O)SC1=S	27.7*	26.6	3.1	106.0	3.2	i
CCCN(CC(=O)Nc1ccccc1C)C(=O)c1ccc(S(=O)(=O)N2CCCCCC2)cc1	12.3	-2.0	-4.0	100.0	1.7	?
COc1cc(CNc2ccc(N3CCCC3)cc2)ccc1OCc1ccccc1F	-6.5	19.5	-6.2	106.0	-6.9	+
CC(=O)c1cccc(N(C(=O)CNC(=O)c2ccco2)C(C(=O)NCc2ccco2)c2ccccc2)c1 (stereo unspecified)	4.1	33.9	-15.6	95.0	-4.7	i
COc1cccc(OC)c1OCCCOc1cccc2cccnc12	-5.9	0.4	1.2	102.0	-0.3	i
CCCOC(=O)CCCN1C(=O)/C(=C2\SC(=S)N(CCCC(=O)OCCC)C2=O)SC1=S	7.4	37.0	4.3	146.0	3.4	i
CCOC(=O)c1sc2cc([N+](=O)[O-])cc(SCC(C)C)c2c1N	-52.2	-0.1	-2.3	i	-2.5	+
O=C(Nc1ccc(Nc2ccccc2)cc1)c1ccc(Cl)c([N+](=O)[O-])c1	9.1	4.3	5.2	92.0	98.6*	i
COc1ccccc1CN(C)C(=O)c1ccc(S(=O)(=O)Nc2c(C)n(C)n(-c3ccccc3)c2=O)cc1	-5.5	-0.9	1.3	100.0	4.7	i
C[C@H]1CN([C@@H](C)CO)C(=O)c2cc(NC(=O)C3CCCCC3)ccc2O[C@H]1CN(C)CC1CCCCC1	11.0	10.9	-4.9	99.0	7.3	i
C=C1C(=O)[C@]23C[C@H]1CCC2[C@@]1(C)C(C[C@@H]3O)[C@](C)(C(=O)O)C[C@H](O)[C@@H]1O (stereo partly specified)	14.7	.	.	100.0	-0.3	i
CCn1c(-c2ccccc2)csc1=Nc1ccc(O)cc1	-3.9	22.8	-3.4	103.0	1.2	+
COCCNS(=O)(=O)c1ccc2c3c(cccc13)C(=O)N2C	-19.1	1.1	-4.1	100.0	-0.6	i
Cn1c(=O)oc2cc(S(=O)(=O)Nc3ccccc3)ccc21	2.6	9.2	-3.5	103.0	-2.0	i
Cn1c(-c2ccccc2[N+](=O)[O-])[n+](C)c2ccccc21	15.9	-0.1	0.8	96.0	1.8	+
COc1ccc(-n2c(O)c(/C=N/NS(=O)(=O)c3cc(C)ccc3C)c3ccccc3c2=O)cc1OC	121.3	-1.2	12.1	304.0	-5.0	+
COc1ccc(CCNS(=O)(=O)c2cccc(C)c2)cc1OC	-13.1	15.9	-8.0	97.0	0.5	i
N#Cc1ccc(Nc2nc(-c3ccccc3)cs2)cc1	6.1	.	.	95.0	9.4	i
CCCCn1nnnc1C1(C)CCC(=O)N1CCc1c[nH]c2ccccc12 (stereo unspecified)	6.2	.	.	99.0	-5.8	i
CCCCNC(=O)N1CCN(Cc2cccc(F)c2)CC1	12.8	-2.0	2.9	102.0	-2.8	i
Clc1ccc(-c2csc3ncnc(Cl)c23)cc1	-3.5	-21.4	3.5	104.0	-1.2	i
O=C(Nc1ccc2c(c1)OCCO2)C(c1ccncc1)n1c(=O)c(-c2cc3ccccc3[nH]2)nc2ccccc21 (stereo unspecified)	-16.5	.	.	.	-2.2	+
COc1ccc(/C=N/NC(=S)NCCc2ccccc2)cc1	-2.0	8.5	-9.5	100.0	63.6*	i
COc1ccc(/C=N/NC(=O)c2cccnc2)cc1COc1ccc([N+](=O)[O-])cc1	2.8	-3.4	-21.4	104.0	61.1*	i
SMILES	CendR NRP1 mod	Arrestin-AP2 inh	ATG4B inh	ABCB6 inh 2	Granule exo inh	Myeloid diff MLP
COc1cc(OC)cc(C(C(=O)NC2CCCCC2)N(C(=O)c2ccno2)c2ccccc2)c1 (stereo unspecified)	-7.8	0.5	-9.9	99.0	-0.8	i
CC1(C(=O)NCCN2CCOCC2)C=CC2(CCCCC2)N1C(=O)c1ccccc1 (stereo unspecified)	19.7*	-9.2	7.7	94.0	0.3	i
COc1c(Cl)ccc(Cl)c1C(=O)NC(=O)Nc1nc(C)cc(C)n1	0.9	-9.9	-5.6	99.0	5.6	i
COCC(=O)O[C@]1(CCN(C)CCCc2nc3ccccc3[nH]2)CCc2cc(F)ccc2[C@@H]1C(C)C	-5.3	4.5	-11.8	95.0	62.8*	?
COCCNC(=O)c1cc(-c2ccc(-c3ccccc3)cc2)nc2ccccc12	-10.3	5.5	1.8	98.0	-0.8	+
Cc1c(OC(C)C(=O)NCc2ccccn2)ccc2c3c(c(=O)oc12)CCC3 (stereo unspecified)	22.7*	-3.4	2.2	98.0	-2.2	i
CCCCOC(=O)c1ccc(-c2ccc(/C=N/NC(=S)NCC)o2)cc1	14.3	10.8	2.6	96.0	-0.1	+
Cc1cc(C=C2C(=O)c3ccccc3C2=O)c(C)n1-c1ccc(C(=O)O)cc1	-110.4	-8.4	-4.2	88.0	4.3	i
CC(=O)Nc1ccc(NS(=O)(=O)c2ccc3ccccc3c2)cc1	-3.3	2.2	-2.9	95.0	-1.3	+
COc1cccc(C2c3[nH]c4ccccc4c3CCN2C(=O)c2ccccc2F)c1OC (stereo unspecified)	-2.0	40.2	-5.1	102.0	4.7	i
Cc1cc(N/N=C/c2ccc([N+](=O)[O-])o2)nc2ccccc12	-36.3	-0.3	-27.9	556.0	13.0	+
Cc1c(N=Cc2ccco2)c(=O)n(-c2ccccc2)n1C	-0.8	-3.2	5.2	103.0	1.3	i
O=c1/c(=C/c2ccc(O)c([N+](=O)[O-])c2)sc2nc3ccccc3n12	-7.9	-10.4	4.8	98.0	70.4*	i
COc1ccc(Nc2nc3ccc(C)cc3cc2C#N)c(OC)c1	-4.5	-16.4	3.2	106.0	0.7	i
COc1cc(/C=C2/SC(=O)N(Cc3ccccc3Cl)C2=O)ccc1OCc1ccncc1	21.2*	5.2	-1.4	99.0	2.6	i
COCCN(Cc1ccc(C)cc1)C(=O)[C@H]1O[C@@H](n2cnc3c(N)ncnc32)[C@H](O)[C@@H]1O	10.1	.	.	97.0	0.4	i
Cc1ccc2nsnc2c1NC(=O)c1ccc(-c2cc(Cl)ccc2Cl)o1	-25.3	-40.8	-0.9	103.0	3.7	i
O=C(NCCc1ccccc1)C1CCCN(S(=O)(=O)c2cccc3nsnc23)C1 (stereo unspecified)	-4.7	14.0	-0.7	94.0	-1.6	i
